# Source: PubChem (several laboratories)
# This is a sample that favours compounds with a hit; in the whole collection about 3.6% have one here.
# Hsp70 act: Hsp70 transcriptional activators, primary screen, cell-based, HeLa, Hsp70 promoter luciferase, luminescence, 10 µM. activation, % at 10 µM. HeLa Hsp70 promoter luciferase reporter; scaled: vehicle 0, proteasome-inhibitor control 100%. 0.04% of 200,000 active;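 active = activation above the mean across all tested compounds plus 3 SD, cutoff set per campaign, cut at about 5.5% in these data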;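 also: 100% = MG132 at 30 µM as the positive control and 0% = DMSO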
# AHR activator: AHR activators, primary screen, cell-based, luminescence, luciferase reporter, human; 2.5% of 320,000 active; Aryl hydrocarbon receptor (Homo sapiens), P35869; AHR-responsive luciferase reporter cells; activation, % at 5 µM; in the data active = activation above about 47%;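 also: 0% = vehicle wells and 100% = reference agonist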
# Target sequence (P35869 whole entry, looked up): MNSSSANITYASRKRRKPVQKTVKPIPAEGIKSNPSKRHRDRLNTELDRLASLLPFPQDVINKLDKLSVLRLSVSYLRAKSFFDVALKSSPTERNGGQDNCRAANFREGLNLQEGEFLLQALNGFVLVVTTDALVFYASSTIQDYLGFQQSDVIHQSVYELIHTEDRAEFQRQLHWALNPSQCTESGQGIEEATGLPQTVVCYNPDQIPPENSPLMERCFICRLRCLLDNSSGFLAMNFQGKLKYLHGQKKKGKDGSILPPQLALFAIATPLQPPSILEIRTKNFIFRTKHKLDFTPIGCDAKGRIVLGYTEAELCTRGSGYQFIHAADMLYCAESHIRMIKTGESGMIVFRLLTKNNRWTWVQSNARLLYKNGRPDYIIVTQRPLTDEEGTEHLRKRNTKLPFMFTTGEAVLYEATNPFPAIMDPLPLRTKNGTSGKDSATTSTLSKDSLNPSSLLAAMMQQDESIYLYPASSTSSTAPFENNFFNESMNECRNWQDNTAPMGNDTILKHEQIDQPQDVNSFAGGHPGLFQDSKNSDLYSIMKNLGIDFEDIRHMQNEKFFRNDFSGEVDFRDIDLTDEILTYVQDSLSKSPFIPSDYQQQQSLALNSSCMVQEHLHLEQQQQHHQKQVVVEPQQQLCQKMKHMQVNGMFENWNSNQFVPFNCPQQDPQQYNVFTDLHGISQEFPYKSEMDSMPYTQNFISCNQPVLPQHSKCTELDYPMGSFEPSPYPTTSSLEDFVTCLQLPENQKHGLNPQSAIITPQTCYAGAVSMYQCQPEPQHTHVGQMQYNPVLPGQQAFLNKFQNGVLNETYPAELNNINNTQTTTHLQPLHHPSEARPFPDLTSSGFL
# PERK inh: block of dimerizer-induced PERK translation repression, primary screen, PERK inhibitor project, CHO PERK-DD cells, SEAP luminescence, HTS; CHO PERK-DD fusion, SEAP luminescence translation reporter; Eukaryotic translation initiation factor 2-alpha kinase 3 (Homo sapiens), Q9NZJ5; inhibition, % at 5.6 µM; 0.17% of 220,000 active;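 active = inhibition above the mean inhibition of all tested compounds plus 3 SD, set separately per screening campaign, cut at about 2.9% in these data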;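 also: PERK kinase domain activated by AP20187 dimerizer at 100 nM; 0% = DMSO with dimerizer and 100% = rapamycin at 8.4 µM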
# HSF1 inh: HSF1 inhibitors in luciferase reporter cells, primary screen, cell-based, NIH3T3, luminescence; NIH3T3-HGL HSE-luciferase, MG132-induced, luminescence 8 h; stronger effect = lower value; activity change, negative = inhibition, % at 7.5 µM (by protocol); 0.77% of 300,000 active; AID 2098, 2009;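 active = more than half of replicate wells show activity change below -50%, luminescence cut by over half; inconclusive = some wells, but at most half, below -50%; inactive = no replicate well below -50%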;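 also: luciferase reports HSF-1 transcriptional activity via heat shock element; 0% = median of DMSO wells and -100% = zero luminescence signal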
# PolyA inh: polyadenylation inhibitors in yeast reporter cells, primary screen, luminescence, S. cerevisiae; AID 1875, 2009; 0.02% of 300,000 active; S. cerevisiae SKY197-pL101 polyadenylation reporter, beta-gal luminescence; efflux-impaired pdr1/pdr3 knockout yeast; score 100 = 6 SD above DMSO; activity score, % at 12 µM;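 active = lowest replicate activity score at least 50, where 100 means six control SD above control mean; inconclusive = lowest score under 50 but half or more replicates reach 50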;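 also: yeast exposed to compound for 9 h at 30 °C; higher score means more reporter readthrough which indicates perturbed polyadenylation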
# STAT3 act: IL-6 driven STAT3 reporter potentiators, primary screen, U3A cells, luciferase, luminescence, MLSCN library | IL-6 STAT3-luciferase reporter; 100% = signal with IL-6 EC80 alone | activation (% of control), % at 5.6 µM | 0.91% of 190,000 active | AID 871, 2007;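 active = activation above the screen-wide mean of compound activation plus 3 SD, cut at about 130% in these data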;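 also: 0% = background luminescence of wells with medium and substrate only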
#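 Test system: STAT3-luciferase reporter U3A cells; Detection: reporter luminescence signal; Times: 1 h compound pre-exposure, 6 h IL-6 stimulation, 37 °C; Benchmarks: IL-6-only high control; Also added: IL-6 stimulus at 33 ng/mL final.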
# An asterisk follows results filed as active; ? = inconclusive; / = no result given.
SMILES,Hsp70 act,AHR activator,PERK inh,HSF1 inh,PolyA inh,STAT3 act
COc1ccccc1S(=O)(=O)Cc1ccc(C(=O)NCCN2CCCCCC2)o1,0,47*,0,-2,16,109
O=C(N/N=C/c1ccc(-c2ccc([N+](=O)[O-])cc2)o1)[C@H]1C[C@@H]1c1ccccc1,/,2,2,13,14,/
O=C(COC(=O)c1ncc(Cl)c(Cl)c1Cl)NC(=O)c1ccccc1,/,-1,/,5,23,/
CC1CCc2sc(C(=O)NCCCn3ccnc3)cc2C1 (configuration not stated),/,51*,/,-3,-3,/
COc1ccc(NC(=S)NNC(=O)c2ccccc2OC(F)F)cc1,0,118*,-1,-34,-6,98
O=C(O)C(=O)Cc1c[nH]c2ccccc12,0,45,1,8,-5,133*
COc1ccc(NC(=O)CC2Nc3cc(C)c(C)cc3NC2=O)c([N+](=O)[O-])c1 (configuration not stated),0,61*,-1,7,-10,99
COc1ccc(N(CC(=O)Nc2ccc3c(c2)OCO3)S(=O)(=O)c2ccccc2)cc1,0,42,-1,3,-6,99
N#C/C(=C\c1c(F)cccc1Cl)C(=O)NC1CC1,/,0,/,8,13,/
O=C1N(CCCCN2C(=O)C3(OCCO3)c3ccccc32)c2ccccc2C12OCCO2,0,60*,-1,2,9,100
Cc1cc(C)cc(N(C(=O)CNC(=O)c2ccco2)C(C(=O)NC2CCCCC2)c2ccncc2)c1 (configuration not stated),/,9,/,3,13,/
Oc1ccccc1-c1cc(-c2ccc(F)cc2)n[nH]1,/,74*,/,13,-2,/
Cc1ccc(C2(C)NC(=O)N(CC(=O)NNC(=O)c3ccccc3F)C2=O)cc1 (configuration not stated),/,0,/,/,/,/
CC1CCCCC1NC(=O)c1cccc(N2C(=O)C3C4C=CC(C4)C3C2=O)c1 (configuration not stated),/,0,/,-18,-2,/
CCNC(=S)/N=C(\N)Nc1nc(C)c2cc(C)ccc2n1,0,77*,2,24,-29,127
Cc1ccc(NC2=C(NCCO)C(=O)c3ccccc3C2=O)cc1,0,65*,1,2,2,122
COc1cc(NC(=O)c2ccccc2Cl)ccc1NC(=O)c1cccs1,0,0,0,13,-8,89
O=[N+]([O-])c1cccc(-c2nc(-c3ccccc3)no2)c1,0,58*,1,30,2,140*
CC12CCC(C/C1=N\OC(=O)c1c(F)cccc1F)C2(C)C (configuration not stated),/,-1,0,14,6,/
CN(Cc1ccccc1NCC(=O)Nc1ccccc1C#N)C1CCCCC1,0,21,1,-11,-21,131
Cc1cc(C)n(-c2ncccc2[N+](=O)[O-])n1,/,-1,0,-4,-2,/
CCCc1ccc2oc(C(=O)NCCc3cnn(C)c3)c(C)c2c1,/,49*,/,40,-10,/
COc1cccc(-n2c(SCC(=O)N3CCCC3)nc3c([nH]c4ccccc43)c2=O)c1,0,/,0,/,/,142*
CC1CN(c2oc(-c3cccs3)nc2C#N)CC(C)O1 (configuration not stated),0,67*,1,11,1,98
COc1ccccc1NC(=O)Nc1nc(CC(=O)Nc2cc(F)ccc2F)cs1,/,63*,/,12,15,/
SMILES,Hsp70 act,AHR activator,PERK inh,HSF1 inh,PolyA inh,STAT3 act
CCOC(=O)C1CCN(S(=O)(=O)c2cc(C(=O)N3CCCCC3)ccc2OC)CC1,/,5,/,0,9,/
Cc1nc(NC2=NCN(CCc3ccccc3)CN2)nc2c(C)cccc12,0,/,0,/,/,158*
CCN(CC)C(=O)CSc1nnc2cc(C)c3ccccc3n12,1,52*,0,/,-13,84
CCCCC(=O)Nc1cccc2c1C(=O)N(c1ccccc1)C2=O,1,19,0,-1,-12,96
Cc1ccc(-c2cc(-c3ccc(F)cc3)n[nH]2)c(O)c1,/,/,/,26,13,/
CCNC(=S)N(CCCN(CC)CC)Cc1cc2cc3c(cc2[nH]c1=O)OCO3,/,4,/,-2,11,/
O=C(Nc1ccc(Br)cc1)c1ccccc1Br,/,5,/,33,-4,/
N#Cc1ccc(CN2CCN(c3ccc(S(=O)(=O)N4CCCC4)cn3)CC2)cc1,/,-2,/,/,/,/
CSc1nnc2c(n1)[nH]c1c(C)cccc12,0,29,0,-3,-2,76
C[n+]1c(/C=C/c2ccc(O)cc2)ccc2ccccc21,/,8,/,6,-29,/
COc1ccc(-c2nn(-c3ccccc3)cc2C(=O)Nc2nccs2)cc1,0,0,-3,-6,-11,81
O=C(OCCCN1CCOCC1)c1ccc(O)c(O)c1,/,2,3.4*,-65*,-13,/
O=C(CN1C(=O)NC(Cc2c[nH]c3ccccc23)C1=O)Nc1ccc(F)cc1F (configuration not stated),/,3,/,/,/,/
CC(C)(C)c1cc(C(=O)NNc2cc(C(F)(F)F)ccc2Cl)n(Cc2ccccc2)n1,/,9,-1,1,-3,/
NS(=O)(=O)c1ccc(NC(=O)c2cccc(Cl)c2)cc1,/,4,1,8,-9,/
CCCCn1nc(NC(=O)c2cccs2)c2cc3cc(OC)ccc3nc21,0,50*,-2,1,-2,86
COc1ccc(-c2nc(N=Nc3ccc(O)cc3)n[nH]2)cc1,0,19,0,5,-16,95
Cc1c(C(=O)NCc2cccs2)oc2ccc(Br)cc12,0,8,0,19,-6,121
Cn1c(-c2sc(=S)n(-c3ccccc3)c2N)nc2ccccc21,0,19,1,15,-9,133*
O=C1CCCN1CCNC(=S)Nc1ccccc1,0,2,1,-3,6,101
COCCn1nnnc1CN(Cc1ccco1)Cc1cc2cc3c(cc2[nH]c1=O)OCO3,0,72*,1,1,-5,104
O=C(Nc1ccc2c(c1)CN(Cc1ccc(CO)o1)CC2)c1ccc(C(F)(F)F)cc1,/,55*,/,13,-13,/
Oc1ccc(C2=NN(c3ccccc3)C(c3ccc(F)cc3)C2)cc1 (configuration not stated),/,5,/,-75*,-5,/
COc1ccc(NC(=O)c2ccc3nc(C)sc3c2)cc1,/,-10,/,-44,-10,/
c1ccc(-n2nnnc2Oc2ccc(-n3ccnc3)cc2)cc1,0,72*,0,-11,-11,91
